Experimental data from ChEMBL document CHEMBL1255523, “Optimization of N-benzyl-benzoxazol-2-ones as receptor antagonists of macrophage migration inhibitory factor (MIF)” (Bioorg Med Chem Lett, 2010).
Activity calls are given as the source filed them. The rule behind the calls is not given here.

How the values were obtained:
[1] = target: T1, MIF/CD74 (Macrophage migration inhibitory factor and HLA-DR antigens-associated invariant chain) (Homo sapiens) (UniProt P14174+P04233); test: Inhibition of human recombinant biotinylated MIF/CD74 interaction at up to 10 uM after 30 mins; format: protein assay
In short: (§1)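 Bound MIF was detected with streptavidin-alkaline phosphatase and p-nitrophenylphosphate substrate. Compounds were tested over 500- to 5000-fold concentration ranges.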

[2] = target: T2, Macrophage migration inhibitory factor (Homo sapiens, UniProt P14174); test: Inhibition of human recombinant MIF tautomerase
T2 sequence (P14174 whole entry): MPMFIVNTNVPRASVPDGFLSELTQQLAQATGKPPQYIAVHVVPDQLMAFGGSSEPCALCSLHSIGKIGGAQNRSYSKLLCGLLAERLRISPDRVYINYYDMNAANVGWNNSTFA

[3] = target: T3, Macrophage migration inhibitory factor (Homo sapiens) (UniProt P14174); test: Inhibition of human recombinant MIF tautomerase at 30 uM by mass spectrometry analysis
T3 sequence (whole entry): T2 sequence (P14174 whole entry)

[4] = target: T1, MIF/CD74 (Macrophage migration inhibitory factor and HLA-DR antigens-associated invariant chain) (Homo sapiens); test: Inhibition of human recombinant biotinylated MIF/CD74 interaction at 30 uM by mass spectrometry analysis; format: protein assay
[5] = target: T3, Macrophage migration inhibitory factor (Homo sapiens); test: Inhibition of MIF-dependent ERK1/2 phosphorylation in rheumatoid arthritis patient synovial fibroblasts assessed as phosphorylated ERK1/2 level at 300 nM after 30 mins
[6] = target: T3, Macrophage migration inhibitory factor (Homo sapiens); test: Inhibition of MIF-dependent ERK1/2 phosphorylation in rheumatoid arthritis patient synovial fibroblasts assessed as total ERK1/2 level at 300 nM after 30 mins
[7] = target: T3, Macrophage migration inhibitory factor (Homo sapiens); test: Inhibition of human recombinant MIF tautomerase at up to 0.1 uM
[8] = target: T4, MIF/CD74 (Macrophage migration inhibitory factor and HLA-DR antigens-associated invariant chain) (Homo sapiens, UniProt P04233+P14174); test: (§2) Inhibition of human recombinant biotinylated MIF/CD74 interaction after 30 mins; format: protein assay; in short: as §1
T4 sequence (P14174 whole entry): T2 sequence (P14174 whole entry)
T4 sequence (P04233 whole entry): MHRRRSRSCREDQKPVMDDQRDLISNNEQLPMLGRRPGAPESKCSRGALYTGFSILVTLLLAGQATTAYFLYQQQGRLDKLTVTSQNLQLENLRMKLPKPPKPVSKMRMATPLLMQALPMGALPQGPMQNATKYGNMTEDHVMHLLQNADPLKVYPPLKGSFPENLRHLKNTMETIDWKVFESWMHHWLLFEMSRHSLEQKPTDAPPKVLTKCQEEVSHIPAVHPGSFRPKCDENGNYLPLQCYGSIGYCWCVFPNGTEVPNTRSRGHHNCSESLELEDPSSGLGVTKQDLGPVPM

[9] = target: T5, MIF/CD74 (Macrophage migration inhibitory factor and HLA-DR antigens-associated invariant chain) (Homo sapiens, UniProt P14174+P04233); test: as §2; format: protein assay; in short: as §1
T5 sequence (P14174 whole entry): T2 sequence (P14174 whole entry)
T5 sequence (P04233 whole entry): T4 sequence (P04233 whole entry)

| Structure (SMILES) | inhibition [1] [%] | inhibition [7] [%] | other results |
| --- | --- | --- | --- |
| COc1ccc(Cn2c(=O)oc3ccc(C)cc32)cc1 |  |  | IC50 [2]: Not Active |
| Ic1cc(-c2ccccc2)ncn1 |  |  | inhibition [3]: 90%; inhibition [4]: 50% |
| COc1cc(O)cc(Cn2c(=O)oc3ccc(C)cc32)c1 | 22 | 12 |  |
| Cc1ccc2oc(=O)n(Cc3ccc(O)cc3)c2c1 |  |  | IC50 [2]: Not Active |
| O=c1oc2ccc(O)cc2n1Cc1ccccc1 |  |  | IC50 [2]: Not Active |
| O=c1oc2ccc(CO)cc2n1Cc1cccc(O)c1 |  |  | IC50 [2]: Not Active; IC50 [8]: 30 µM |
| COc1cccc(Cn2c(=O)oc3ccc(O)cc32)c1OC |  |  | IC50 ([2]; read-out: IC50): 2.1 µM; IC50 [8]: 300 µM |
| COc1cccc(Cn2c(=O)oc3ccc(OC)cc32)c1 |  | 41 | IC50 [8]: 200 µM |
| CCOc1cccc(Cn2c(=O)oc3ccc(C)cc32)c1 | 30 | 20 |  |
| COc1cc(Cn2c(=O)oc3ccc(C)cc32)cc(OC)c1 | 11 | 17 |  |
| COc1cccc(Cn2c(=O)oc3ccc(C)cc32)c1OC |  | 32 | IC50 [8]: 7 µM |
| CCOc1cc(O)cc(Cn2c(=O)oc3ccc(C)cc32)c1 | 35 | 30 |  |
| CCOc1ccccc1Cn1c(=O)oc2ccc(C)cc21 | 45 | 21 |  |
| O=c1oc2cc(F)ccc2n1Cc1cccc(O)c1 |  |  | IC50 [2]: Not Active; IC50 [9]: Not Active |
| CCc1ccc2oc(=O)n(Cc3cccc(OC)c3)c2c1 | 15 | 13 |  |
| Cc1ccc2oc(=O)n(Cc3cccc(F)c3)c2c1 |  |  | IC50 [2]: Not Active |
| COc1cccc(Cn2c(=O)oc3ccc(F)cc32)c1 |  |  | IC50 [2]: Not Active |
| COc1cccc(Cn2c(=O)oc3cc(C)c(C)cc32)c1 |  | 25 | IC50 [8]: 0.115 µM |

More lines, main results first:

| inhibition [1] [%] | inhibition [7] [%] | Structure (SMILES) | other results |
| --- | --- | --- | --- |
| 25 |  | Cc1ccc2c(c1)oc(=O)n2Cc1ccccc1 |  |
| 40 |  | Cc1ccc2oc(=O)n(Cc3cccc(O)c3)c2c1 | inhibition [5]: Active; inhibition [3]: 50%; inhibition [6]: Active; inhibition [4]: 50% |
| 18 |  | O=c1oc2ccccc2n1Cc1ccccc1 | IC50 ([2]; read-out: IC50): 21 µM |
| 32 | 33 | Cc1cc2oc(=O)n(Cc3cccc(O)c3)c2cc1C |  |
|  | 10 | COc1ccc2oc(=O)n(Cc3cccc(O)c3)c2c1 | IC50 [8]: 0.08 µM |
| 36 | 25 | O=c1oc2ccc(O)cc2n1Cc1cccc(O)c1 |  |
| 27 | 31 | Cc1ccc2oc(=O)n(Cc3cccc(N)c3)c2c1 |  |
| 27 |  | COc1ccccc1Cn1c(=O)oc2ccc(O)cc21 | IC50 ([2]; read-out: IC50): 30 µM |
| 24 | 16 | COc1cccc(Cn2c(=O)oc3cc(C)ccc32)c1 |  |
| 27 | 44 | COc1cccc(Cn2c(=O)oc3ccc(CO)cc32)c1 |  |
| 22 | 28 | O=c1oc2cc(O)ccc2n1Cc1ccccc1 |  |
| 19 |  | CCc1ccc2oc(=O)n(Cc3cccc(O)c3)c2c1 | IC50 ([2]; read-out: IC50): 2.5 µM |
| 10 |  | Cc1ccc2c(c1)oc(=O)n2Cc1cccc(O)c1 | IC50 ([2]; read-out: IC50): 0.0075 µM |
| 15 | 35 | COc1cccc(Cn2c(=O)oc3cc(F)ccc32)c1 |  |
| 18 | 32 | O=c1oc2ccc(F)cc2n1Cc1cccc(O)c1 |  |
| 42 |  | COc1cccc(Cn2c(=O)oc3ccc(C)cc32)c1 |  |
